# Measured values reported in ChEMBL document CHEMBL4028848, “Discovery of N-{4-[5-(4-Fluorophenyl)-3-methyl-2-methylsulfanyl-3H-imidazol-4-yl]-pyridin-2-yl}-acetamide (CBS-3595), a Dual p38α MAPK/PDE-4 Inhibitor with Activity against TNFα-Related Diseases” (J Med Chem, 2017).
# Active and inactive are the calls of the source. No cut-off for these calls is given here.
# How the values were obtained:
# [1] = target: Mitogen-activated protein kinase 1 (Homo sapiens) (UniProt P28482); assay: Inhibition of MAPK1 (unknown origin) at 10 uM
# [2] = target: Mitogen-activated protein kinase 12 (Homo sapiens) (UniProt P53778); assay: Inhibition of p38MAPK gamma (unknown origin) at 10 uM relative to control
# [3] = Drug level in cynomolgus monkey liver microsomes treated with CBS-3595 at 10 to 100 uM; assay type: ADME, Macaca fascicularis, microsome
# Summary of the method: (§1)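 Test compound incubated at 10, 30 and 100 μM with liver microsomes from rat, Cynomolgus monkey or human, and metabolites monitored.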
# [4] = target: Mitogen-activated protein kinase 1 (Homo sapiens) (UniProt P28482); assay: Inhibition of MAPK2 (unknown origin) at 10 uM
# Canis familiaris = assay: Tmax in Beagle dog assessed as 4-(4-(4-fluorophenyl)-1-methyl-2-(methylsulfinyl)-1H-imidazol-5-yl)pyridin-2-amine level at 40 mg/kg, po by LC-MS/MS analysis; assay type: ADME, organism-based, Canis lupus familiaris; settings: in vivo
# [5] = target: Casein kinase I isoform delta (Homo sapiens) (UniProt P48730); assay: Inhibition of CK1delta (unknown origin) at 10 uM relative to control
# Homo sapiens [6] = species on record: Homo sapiens; assay: Inhibition of cyclinH/MAT1 (unknown origin) at 10 uM relative to control
# Rattus norvegicus [7] = assay: Toxicity in rat assessed as effect on central nervous system at 30 to 300 mg/kg, po administered as single dose; assay type: organism-based; settings: in vivo
# [8] = Apparent permeability in human Caco2 cells at 10 uM; assay type: ADME, cell-based; settings: Caco-2
# [9] = Drug metabolism in human urine assessed as 4-(4-(4-fluorophenyl)-1-methyl-2-(methylsulfinyl)-1H-imidazol-5-yl)pyridin-2-amine formation at 10 to 50 mg, po administered as single dose after 36 hrs; assay type: ADME, organism-based; settings: in vivo
# Summary of the method: (§2)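 Healthy subjects, single oral dose. Urine collected at 0–6, 6–12, 12–24 and 24–36 h post dose and analysed for parent and metabolite. Excreted amount expressed relative to administered dose.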
# Homo sapiens [10] = assay: Toxicity in human assessed as change in body weight at 50 mg, po administered as single dose; assay type: organism-based; settings: in vivo
# Mus musculus [11] = assay: Antiarthritic activity in human TNF transgenic mouse model assessed as reduction in bone erosion at 20 to 50 mg/kg/day, po for 10 weeks; assay type: functional, organism-based
# Summary of the method: (§3)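 Heterozygous human TNF transgenic mice (8 per group) were dosed orally for ten weeks with 20 or 50 mg/kg/day as a methylcellulose suspension, alongside vehicle and infliximab i.p. controls. Joint swelling and grip strength were scored weekly, and hind paws were examined histologically at the end.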
# [12] = Tmax in cynomolgus monkey at 20 mg/kg, po measured on day 1 and 27 post dose by LC-MS/MS analysis; assay type: ADME, organism-based, Macaca fascicularis; settings: in vivo
# [13] = target: Mitogen-activated protein kinase 14 (Homo sapiens, UniProt Q16539); assay: Inhibition of MKK6-mediated p38alpha MAPK (unknown origin) phosphorylation up to 10 uM
# Homo sapiens [14] = species on record: Homo sapiens; assay: Inhibition of PDE4 in human U937 cells assessed as [3H]cAMP hydrolysis at 1 uM relative to control; assay type: cell-based
# Rattus norvegicus [15] = assay: Toxicity in Sprague-Dawley rat assessed as piloerection at 2000 mg/kg, po administered via gavage measured on day 1 and 2; assay type: organism-based; settings: in vivo
# Homo sapiens [16] = assay: Toxicity in human assessed as effect on heart rate at 50 mg, po administered as single dose; assay type: organism-based; settings: in vivo
# [17] = Cmax in mongrel dog at 30 mg/kg, po by LC-MS/MS analysis; assay type: ADME, organism-based, Canis lupus familiaris; set-up: dose 30 mg/kg, route oral; settings: in vivo
# Summary of the method: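 Oral single-dose PK; plasma concentrations of parent and metabolite measured. Dogs: blood sampled 0.25 to 24 h after dosing. Humans: healthy subjects, placebo-controlled single-blind randomized consecutive dosing, plasma sampled predose and 0.25–36 h post dose. 10 mg also given fasting and fed in crossover. Parameters derived from individual concentration–time profiles.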
# [18] = Drug excretion in human urine at 10 to 50 mg, po administered as single dose up to 36 hrs; assay type: ADME, organism-based; settings: read-out: Drug excretion; summary of the method: as §2
# [19] = Toxicity in cynomolgus monkey for 28 days; set-up: species or system Macaca fascicularis; settings: in vivo
# Summary of the method: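 Cynomolgus monkeys, 32 in total, 3–5 per group. Dosed for 28 days with vehicle or 6, 12 or 20 mg/kg; the high dose was raised to 25 mg/kg/day after 1 week. Two males and two females from the control and high-dose groups were followed through a further 2-week treatment-free period. Deaths and clinical signs recorded.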
# Cynomolgus monkey = assay: Toxicity in cynomolgus monkey assessed as whitish vomiting at 6 to 20 mg/kg, po; assay type: organism-based, Macaca fascicularis; settings: in vivo
# Bone marrow cell = assay: Clastogenicity in mouse bone marrow cells by microneucleus test; assay type: toxicity, cell-based
# Summary of the method: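 In vivo micronucleus test in mouse bone marrow.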
# Liver = assay: Drug metabolism in rat liver microsomes assessed as N-(4-(4-(4-fluorophenyl)-1-methyl-2-(methylsulfinyl)-1H-imidazol-5-yl)pyridin-2-yl)acetamide formation at 10 to 100 uM; assay type: ADME, microsome; summary of the method: as §1
# Homo sapiens [20] = assay: AUC (infinity) in human assessed as 4-(4-(4-fluorophenyl)-1-methyl-2-(methylsulfinyl)-1H-imidazol-5-yl)pyridin-2-amine formation at 20 mg, po administered as single dose; assay type: ADME, organism-based; set-up: dose 20 mg, time infinity, route oral; settings: in vivo
# Summary of the method: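 Placebo-controlled, single-blind, randomized, consecutive-dosing study in healthy subjects given single oral doses, with 10 mg also given fasting and fed in a crossover. Plasma parent and active metabolite were measured predose and from 0.25 to 36 h post dose. PK parameters were derived from individual concentration–time profiles and reported as means.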
# Rattus norvegicus [21] = assay: In vivo inhibition of P38 MAPKalpha in Lewis rat assessed as decrease in LPS-stimulated TNFalpha level in serum at 10 mg/kg, po pretreated for 1 hrs followed by LPS addition measured after 1.5 hrs post dose; assay type: functional, organism-based
# Summary of the method: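 Lewis rats, n = 8/group: females dosed orally at 10 mg/kg at −1, −3 or −5 h relative to LPS challenge, plus one male group dosed at −1 h. Male and female vehicle controls were given at −1 h. Serum TNFα was measured after LPS and compared with vehicle.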
# Rattus norvegicus [22] = assay: In vivo inhibition of P38 MAPKalpha in Sprague-Dawley rat assessed as decrease in LPS-stimulated TNFalpha level in serum at 3 mg/kg, po pretreated for 1 hr followed by LPS addition measured after 2 hrs relative to control; assay type: functional
# Mus musculus [23] = assay: Antiarthritic activity in human TNF transgenic mouse model assessed as reduction in paw swelling at 20 to 50 mg/kg/day, po for 10 weeks; assay type: functional, organism-based; summary of the method: as §3
# Rattus norvegicus [24] = assay: Toxicity in single po dosed rat assessed as increase in peak inspiratory flow at 100 to 300 mg/kg, po administered as single dose; assay type: organism-based; settings: in vivo
# Lymphocyte = assay: Clastogenicity in human lymphocytes in absence of S9 fraction by microneucleus test; assay type: toxicity, cell-based
# Summary of the method: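 Cytogenetic clastogenicity assay in cultured human lymphocytes, run with and without S9 mix.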
# Homo sapiens [25] = species on record: Homo sapiens; assay: Inhibition of PDE4 in LPS-stimulated human whole blood assessed as decrease in leukotriene B4 level in plasma
# [26] = Drug metabolism in human primary hepatocytes assessed as CBS-3733 formation at 10 to 100 uM; assay type: ADME, cell-based, Hepatocyte
# [27] = target: CDK3/Cyclin E (Homo sapiens) (UniProt P24864+Q00526); assay: Inhibition of CDK3/cyclinE (unknown origin) at 10 uM relative to control; assay type: protein-complex assay
# [28] = Tmax in male Sprague-Dawley rat at 30 mg/kg, po by LC-MS/MS analysis; assay type: ADME, organism-based; settings: in vivo
# Rattus norvegicus [29] = assay: Toxicity in Sprague-Dawley rat assessed as increase in histopathological changes at 150 mg/kg, po administered via gavage for daily 28 days followed by 2 weeks off without dosing; assay type: organism-based; settings: in vivo
# Chain of Mitogen-activated protein kinase 1 (Homo sapiens) (P28482 whole entry): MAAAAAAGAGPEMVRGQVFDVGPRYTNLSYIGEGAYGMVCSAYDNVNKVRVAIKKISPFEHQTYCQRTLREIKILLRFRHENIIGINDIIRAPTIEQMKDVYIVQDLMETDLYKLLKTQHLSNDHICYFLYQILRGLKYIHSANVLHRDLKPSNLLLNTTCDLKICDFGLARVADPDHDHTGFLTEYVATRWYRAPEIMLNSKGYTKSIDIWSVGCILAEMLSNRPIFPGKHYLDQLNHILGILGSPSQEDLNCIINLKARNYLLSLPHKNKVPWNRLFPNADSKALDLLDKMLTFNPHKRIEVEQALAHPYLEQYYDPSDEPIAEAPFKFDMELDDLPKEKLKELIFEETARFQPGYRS
# Chain of CDK3/Cyclin E (Homo sapiens) (P24864 whole entry, looked up): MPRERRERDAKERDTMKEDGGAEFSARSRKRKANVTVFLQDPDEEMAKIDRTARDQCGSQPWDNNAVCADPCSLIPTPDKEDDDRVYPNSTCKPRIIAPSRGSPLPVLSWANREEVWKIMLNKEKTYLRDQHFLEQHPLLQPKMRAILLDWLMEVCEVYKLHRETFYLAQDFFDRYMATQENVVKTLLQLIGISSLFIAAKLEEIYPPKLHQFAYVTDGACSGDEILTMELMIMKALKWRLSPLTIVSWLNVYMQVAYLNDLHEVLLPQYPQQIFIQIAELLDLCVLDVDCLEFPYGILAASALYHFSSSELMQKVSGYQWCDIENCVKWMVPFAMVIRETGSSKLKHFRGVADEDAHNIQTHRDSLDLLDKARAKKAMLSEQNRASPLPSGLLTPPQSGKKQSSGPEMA
# Chain of CDK3/Cyclin E (Homo sapiens) (Q00526 whole entry, looked up): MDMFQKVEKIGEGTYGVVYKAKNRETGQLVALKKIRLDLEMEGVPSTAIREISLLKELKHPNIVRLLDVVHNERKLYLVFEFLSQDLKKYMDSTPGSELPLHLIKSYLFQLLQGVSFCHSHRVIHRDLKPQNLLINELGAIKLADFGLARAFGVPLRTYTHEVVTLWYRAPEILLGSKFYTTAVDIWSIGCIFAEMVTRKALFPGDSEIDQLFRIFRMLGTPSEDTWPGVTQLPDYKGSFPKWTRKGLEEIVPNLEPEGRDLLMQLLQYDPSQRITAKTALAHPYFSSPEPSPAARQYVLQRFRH
# Chain of Mitogen-activated protein kinase 14 (Q16539 whole entry): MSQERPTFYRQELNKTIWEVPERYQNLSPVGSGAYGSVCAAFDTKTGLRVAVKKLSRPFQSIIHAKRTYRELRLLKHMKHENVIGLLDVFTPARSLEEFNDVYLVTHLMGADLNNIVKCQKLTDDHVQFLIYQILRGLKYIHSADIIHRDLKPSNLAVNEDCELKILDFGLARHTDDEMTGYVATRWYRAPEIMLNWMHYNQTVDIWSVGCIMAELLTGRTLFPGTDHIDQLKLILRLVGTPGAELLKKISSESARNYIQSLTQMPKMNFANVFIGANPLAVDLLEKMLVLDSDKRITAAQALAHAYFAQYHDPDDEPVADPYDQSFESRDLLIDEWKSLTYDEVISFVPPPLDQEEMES
# Chain of Casein kinase I isoform delta (Homo sapiens) (P48730 whole entry, looked up, canonical isoform): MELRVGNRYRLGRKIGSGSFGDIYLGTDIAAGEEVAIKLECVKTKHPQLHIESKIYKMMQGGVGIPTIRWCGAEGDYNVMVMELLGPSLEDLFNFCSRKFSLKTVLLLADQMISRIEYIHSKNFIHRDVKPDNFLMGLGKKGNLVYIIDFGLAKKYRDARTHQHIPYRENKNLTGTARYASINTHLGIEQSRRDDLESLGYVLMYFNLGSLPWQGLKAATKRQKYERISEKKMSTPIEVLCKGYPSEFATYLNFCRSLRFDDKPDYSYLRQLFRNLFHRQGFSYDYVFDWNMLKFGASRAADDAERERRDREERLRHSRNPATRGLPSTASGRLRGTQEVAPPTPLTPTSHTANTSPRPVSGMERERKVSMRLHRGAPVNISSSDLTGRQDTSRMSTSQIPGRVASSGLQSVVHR
# Chain of Mitogen-activated protein kinase 12 (Homo sapiens) (P53778 whole entry): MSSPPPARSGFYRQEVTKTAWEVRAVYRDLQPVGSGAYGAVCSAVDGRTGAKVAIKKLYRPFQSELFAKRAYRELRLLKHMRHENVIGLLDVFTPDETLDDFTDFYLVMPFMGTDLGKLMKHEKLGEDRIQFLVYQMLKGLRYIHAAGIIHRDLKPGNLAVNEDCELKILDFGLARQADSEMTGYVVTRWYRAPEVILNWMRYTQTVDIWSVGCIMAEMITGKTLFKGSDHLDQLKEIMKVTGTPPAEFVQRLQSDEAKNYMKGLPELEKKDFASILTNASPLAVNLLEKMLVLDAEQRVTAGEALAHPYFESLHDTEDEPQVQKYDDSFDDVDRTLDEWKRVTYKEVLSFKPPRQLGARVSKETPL
compound,measurement,setting,value
Cn1c([S+](C)[O-])nc(-c2ccc(F)cc2)c1-c1ccnc(N)c1 (stereo not given),inhibition,[1],inactive
same,inhibition,[2],inactive
same,Drug metabolism,[3],Metabolite_Detected
same,inhibition,[4],inactive
same,Tmax,Canis familiaris,4 h
CC(=O)Nc1cc(-c2c(-c3ccc(F)cc3)nc([S+](C)[O-])n2C)ccn1 (stereo not given),inhibition,[5],94%
same,inhibition,Homo sapiens [6],54%
same,Activity,Rattus norvegicus [7],Non-Toxic
same,Papp at 10 µM,[8],18.5 ×10⁻⁶ cm/s
same,Drug excretion,[9],6 %ID
same,Activity,Homo sapiens [10],Non-Toxic
same,Activity,Mus musculus [11],Active
same,Tmax,[12],4 h
same,inhibition,[13],inactive
same,inhibition,Homo sapiens [14],73%
same,Activity,Rattus norvegicus [15],Toxic
same,Activity,Homo sapiens [16],Non-Toxic
same,Cmax,[17],14.3 µM
same,dose excreted at 36 h,[18],6%
same,MTD at 672 h,[19],20 mg/kg
same,NOAEL at 672 h,[19],> 25 mg/kg
same,Activity,Cynomolgus monkey,Toxic
same,Activity,Bone marrow cell,Non-Toxic
same,Drug metabolism,Liver,Metabolite_Detected
same,AUC,Homo sapiens [20],6.1022 µM·h
same,inhibition,Rattus norvegicus [21],Active
same,inhibition in vivo at 3 mg/kg,Rattus norvegicus [22],88%
same,Activity,Mus musculus [23],Active
same,Activity,Rattus norvegicus [24],Toxic
same,Activity,Lymphocyte,Non-Toxic
same,inhibition,Homo sapiens [25],Dose-dependent effect
same,Drug metabolism,[26],Metabolite_Detected
same,inhibition,[27],55%
same,Tmax,[28],0.5 h
same,Activity,Rattus norvegicus [29],Toxic
